Experimental data: ChEMBL document CHEMBL1121799, “Beta-adrenoceptor stimulant properties of amidoalkylamino-substituted 1-aryl-2-ethanols and 1-(aryloxy)-2-propanols” (1981)

Assays:
Canis familiaris [1] = experiment: Effective dose required for the maximum heart rate in anesthetized dogs.; type: functional; conditions: Canis lupus familiaris
Summary of the method: (§1)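 Anesthetized dogs on pentobarbital (20 mg/kg iv, then 2 mg/kg iv every 30 min), ventilated with 40% O2 in air. Left hind limb pump-perfused from the abdominal aorta, heparin 500 IU/kg iv. HR from a lead II ECG-driven cardiotachometer. Arterial pCO2 held at 34-42 mmHg and pH 7.35-7.43. Cumulative iv doses in saline. ED50 taken from dose-response curves of peak HR or HLPP change.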

Canis familiaris [2] = organism: Canis familiaris; experiment: Selectivity is expressed as the ratio of ED50 on hind limb perfusion pressure to the ED50 on heart rate; type: functional, Canis lupus familiaris
Summary of the method: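 Cardioselectivity is the ratio of ED50 for HLPP to ED50 for HR. Both come from cumulative iv dose-response curves in pentobarbital-anesthetized dogs with a pump-perfused hind limb and a cardiotachometer reading HR.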

Canis familiaris [3] = organism: Canis familiaris; experiment: Intrinsic sympathomimetic activity (ISA, calculated as the percent of maximum change in heart rate (HR); type: functional, Canis lupus familiaris
Summary of the method: (§2)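 Same anesthetized, ventilated dog preparation with a pump-perfused left hind limb. An isoproterenol curve was run first. About 45 min later, once HR and HLPP had returned to control, cumulative iv doses of test compound in saline were given. ISA is the maximum HR or HLPP change produced by the compound, expressed as a percentage of the isoproterenol maximum.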

Canis familiaris [4] = organism: Canis familiaris; experiment: Intrinsic sympathomimetic activity (ISA), calculated as the percent of maximum change in hind limb perfusion pressure (HLPP); type: functional, Canis lupus familiaris, Hindlimb; summary of the method: as §2
Canis familiaris [5] = experiment: Effective dose required for the maximum hind limb perfusion pressure(HLPP) in anesthetized dogs.; type: functional; conditions: Canis lupus familiaris, Hindlimb; summary of the method: as §1

Row | SMILES | ED50 (Canis familiaris [1]) [µmol/kg] | Selectivity (Canis familiaris [2]) | ISA (Canis familiaris [3]) [%] | ISA (Canis familiaris [4]) [%] | ED50 (Canis familiaris [5]) [µmol/kg]
1 | NC(=O)NCCNCC(O)COc1ccc(O)cc1 (centres undefined) | 0.078 | 1.7 | 92 | 50 | 0.134
2 | O=C(NCCNCC(O)c1cccc(O)c1)Nc1ccccc1.O=C(O)C(=O)O (centres undefined) | 0.143 | 2 | 42 | 55 | 0.286
3 | CC(C)C(=O)NCCNCC(O)COc1cccc(O)c1.O=C(O)C(=O)O (centres undefined) | 0.209 | 1.2 | 25 | 33 | 0.26
4 | O=C(NCCNCC(O)COc1cc(O)cc(O)c1)Nc1ccccc1.O=C(O)C(=O)O (centres undefined) | 0.041 | >135 | 28 | 0 | > 5.5
5 | CC(C)NC(=O)NCCNCC(O)COc1ccc(O)cc1.O=C(O)C(=O)O (centres undefined) | 0.235 | 0.8 | 60 | 26 | 0.193
6 | O=C(O)C(=O)O.O=S(=O)(NCCNCC(O)COc1ccc(O)cc1)c1ccccc1 (centres undefined) | 0.074 | 0.7 | 55 | 45 | 0.055
7 | COCCNC(=O)NCCNCC(O)COc1ccc(O)cc1.O=C(O)C(=O)O (centres undefined) | 0.021 | 2.5 | 74 | 58 | 0.052
8 | O=C(NCCNCC(O)c1cc(O)cc(O)c1)Nc1ccccc1.O=C(O)C(=O)O (centres undefined) | 0.755 | 1 | 80 | 100 | 0.755
9 | CC(C)C(=O)NCCNCC(O)COc1ccc(O)cc1.O=C(O)C(=O)O (centres undefined) | 0.02 | 3.9 | 30 | 40 | 0.078
10 | CC(C)C(=O)NCCNCC(O)COc1ccc(O)c(CO)c1.O=C(O)C(=O)O (centres undefined) | 0.043 | 6.3 | 26 | 30 | 0.27
11 | O=C(NCCNCC(O)COc1ccc(O)cc1)N1CCOCC1 (centres undefined) [XAMOTEROL] | 0.012 | >250 | 50 | 0 | > 3
12 | CC(C)C(=O)NCCNCC(O)c1ccc(O)c(O)c1.O=C(O)C(=O)O (centres undefined) | 0.0025 | 2.4 | 84 | 100 | 0.006
13 | CC(C)NC[C@H](O)COc1ccc(O)cc1 [PRENALTEROL] | 0.031 |  | 56 | 31 | 0.006
14 | CC(C)C(=O)NCCNCC(O)COc1ccc(O)c(O)c1.O=C(O)C(=O)O (centres undefined) | 0.0016 | 1 | 100 | 100 | 0.0016
15 | O=C(NCCNCC(O)c1ccc(O)c(CO)c1)Nc1ccccc1.O=C(O)C(=O)O (centres undefined) | 0.038 | 8 | 76 | 88 | 0.304
16 | CC(C)C(=O)NCCNCC(O)c1cc(O)cc(O)c1.O=C(O)C(=O)O (centres undefined) | 0.035 | 3 | 89 | 100 | 0.105
17 | O=C(NCCNCC(O)COc1ccc(O)c(O)c1)Nc1ccccc1.O=C(O)C(=O)O (centres undefined) | 0.0041 | 24.4 | 80 | 100 | 0.1
18 | CC(C)C(=O)NCCNCC(O)COc1cc(O)cc(O)c1.O=C(O)C(=O)O (centres undefined) | 0.019 | 0.8 | 19 | 18 | 0.016
19 | CC(C)NCC(O)c1cc(O)cc(O)c1 (centres undefined) [METAPROTERENOL] | 0.014 | 1 | 83 | 100 | 0.014
20 | CC(C)NCC(O)COc1cccc(O)c1.O=C(O)C(=O)O (centres undefined) | 0.018 | 3.7 | 57 | 33 | 0.067
21 | CC(C)NCC(O)COc1cc(O)cc(O)c1.O=C(O)C(=O)O (centres undefined) | 0.012 | 1 | 32 | 25 | 0.012
22 | CC(C)NCC(O)c1ccc(O)c(O)c1 (centres undefined) [ISOPROTERENOL] | 0.0014 | 0.5 | 100 | 100 | 0.0008
23 | O=C(NCCNCC(O)COc1ccc(O)c(CO)c1)Nc1ccccc1.O=C(O)C(=O)O (centres undefined) | 0.045 | 2.5 | 42 | 32 | 0.112

Row | SMILES | ED50 (Canis familiaris [1]) [µmol/kg] | Selectivity (Canis familiaris [2]) | ISA (Canis familiaris [3]) [%] | ISA (Canis familiaris [4]) [%] | ED50 (Canis familiaris [5]) [µmol/kg]
24 | CC(C)C(=O)NCCNCC(O)c1ccc(O)c(CO)c1.O=C(O)C(=O)O (centres undefined) | 0.077 | 2 | 85 | 100 | 0.152
25 | CC(C)NCC(O)c1ccc(O)c(CO)c1 (centres undefined) | 0.222 | 0.04 | 100 | 100 | 0.009
26 | CCN(CC)C(=O)NCCNCC(O)COc1ccc(O)cc1.O=C(O)C(=O)O (centres undefined) | 0.037 | 10 | 28 | 18 | 0.036
27 | O=C(NCCO)NCCNCC(O)COc1ccc(O)cc1.O=C(O)C(=O)O (centres undefined) | 0.077 | 3.1 | 69 | 49 | 0.236
28 | CC(C)NCC(O)c1cccc(O)c1 (centres undefined) [METATEROL] | 0.071 | 1.9 | 100 | 100 | 0.138
29 | Cl.O=C(NCCNCC(O)COc1ccc(O)cc1)N(CCO)CCO (centres undefined) | 0.145 | 16 | 41 | 42 | 2.33
30 | CC(C)C(=O)NCCNCC(O)c1cccc(O)c1.O=C(O)C(=O)O (centres undefined) | 0.038 | 3.5 | 75 | 75 | 0.132
31 | O=C(Cc1ccccc1)NCCNCC(O)COc1ccc(O)cc1.O=C(O)C(=O)O (centres undefined) | 0.027 | 3.3 | 40 | 40 | 0.09
32 | CN(C)C(=O)NCCNCC(O)COc1ccc(O)cc1.O=C(O)C(=O)O (centres undefined) | 0.024 | >40 | 29 | 0 | > 1
33 | Cl.O=C(NCCNCC(O)COc1ccc(O)cc1)NCc1ccccc1 (centres undefined) | 0.019 | 4.3 | 80 | 70 | 0.081
34 | O=C(O)C(=O)O.O=S(=O)(NCCNCC(O)COc1ccc(O)cc1)Nc1ccccc1 (centres undefined) | 0.018 | 2.9 | 92 | 79 | 0.052
35 | O=C(NCCNCC(O)COc1cccc(O)c1)Nc1ccccc1.O=C(O)C(=O)O (centres undefined) | 0.009 | >170 | 21 | 0 | > 1.5
36 | CC(C)C(=O)NCCNCC(O)c1ccc(O)cc1.O=C(O)C(=O)O (centres undefined) | 0.056 | 1.3 | 90 | 82 | 0.071
37 | CN(CCO)C(=O)NCCNCC(O)COc1ccc(O)cc1.Cl (centres undefined) | 0.037 | 33 | 43 | 48 | 1.17
38 | CC(C)NCC(O)COc1ccc(O)c(O)c1.O=C(O)C(=O)O (centres undefined) | 0.0012 | 1 | 100 | 100 | 0.0012
39 | COCCN(C)C(=O)NCCNCC(O)COc1ccc(O)cc1.O=C(O)C(=O)O (centres undefined) | 0.012 | >250 | 27 | 0 | > 3
40 | CC(C)NCC(O)COc1ccc(O)c(CO)c1.O=C(O)C(=O)O (centres undefined) | 0.067 | 1.5 | 44 | 55 | 0.098
41 | O=C(NCCNCC(O)c1ccc(O)c(O)c1)Nc1ccccc1.O=C(O)C(=O)O (centres undefined) | 0.0009 | 6 | 100 | 100 | 0.0054
42 | CN(C)S(=O)(=O)NCCNCC(O)COc1ccc(O)cc1.O=C(O)C(=O)O (centres undefined) | 0.069 | 2.5 | 80 | 80 | 0.175
43 | O=C(NCCNCC(O)c1ccc(O)cc1)Nc1ccccc1.O=C(O)C(=O)O (centres undefined) | 0.098 | 2.3 | 71 | 70 | 0.228
44 | CC(C)NCC(O)c1ccc(O)cc1 (centres undefined) [DETERENOL] | 0.01 | 7.7 | 88 | 55 | 0.077
45 | O=C(NCCNCC(O)COc1ccc(O)cc1)Nc1ccccc1.O=C(O)C(=O)O (centres undefined) | 0.058 | 2.8 | 52 | 45 | 0.165
